Legend:
Homo sapiens = species: Homo sapiens; experiment: Selectivity ratio of IC50 for 5-HT3A receptor (unknown origin) to EC50 for alpha7 nAChR (unknown origin) expressed in HEK293 cells; format: cell-based
Procedure, shortened: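 Selectivity ratio calculated as 5-HT3A IC50 (FLIPR Ca2+ antagonist assay) divided by α7 EC50 (FLIPR Ca2+ agonist assay).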

[1] = target: Neuronal acetylcholine receptor subunit alpha-7 (Rattus norvegicus) (UniProt Q05941); experiment: Agonist activity at rat alpha7 nAChR expressed in HEK293 cells co-expressing human RIC-3 assessed as maximum peak current at 10 uM at holding potential of -90 mV by whole-cell voltage clamp electrophysiology method relative to acetylcholine; format: cell-based
Chain of Neuronal acetylcholine receptor subunit alpha-7 (Rattus norvegicus) (Q05941 whole entry): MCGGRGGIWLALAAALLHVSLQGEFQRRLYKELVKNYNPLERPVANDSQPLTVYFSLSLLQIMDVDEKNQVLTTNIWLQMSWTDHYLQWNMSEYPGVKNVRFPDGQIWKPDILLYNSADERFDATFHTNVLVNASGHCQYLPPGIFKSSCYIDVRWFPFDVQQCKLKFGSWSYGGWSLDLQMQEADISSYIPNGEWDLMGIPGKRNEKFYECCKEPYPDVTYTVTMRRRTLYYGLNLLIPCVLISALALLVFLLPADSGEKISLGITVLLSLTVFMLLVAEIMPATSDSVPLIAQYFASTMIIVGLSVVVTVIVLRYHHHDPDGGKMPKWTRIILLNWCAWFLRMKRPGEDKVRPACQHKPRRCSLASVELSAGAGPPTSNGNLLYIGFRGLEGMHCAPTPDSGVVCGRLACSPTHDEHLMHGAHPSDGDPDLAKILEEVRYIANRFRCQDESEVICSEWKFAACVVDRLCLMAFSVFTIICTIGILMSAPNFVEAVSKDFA
Procedure, shortened: (§1)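 Concentration-response patch-clamp electrophysiology in HEK-293 cells expressing rat α7 nAChR. EC50 is taken from response area. Efficacy is given as Ymax from both area and peak response.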

[2] = target: T1, 5-hydroxytryptamine receptor 3A (Homo sapiens, UniProt P46098); experiment: Antagonist activity at 5-HT3A receptor (unknown origin) assessed as decrease in calcium influx by Fluo-4-AM dye based FLIPR assay
T1 sequence (P46098 whole entry): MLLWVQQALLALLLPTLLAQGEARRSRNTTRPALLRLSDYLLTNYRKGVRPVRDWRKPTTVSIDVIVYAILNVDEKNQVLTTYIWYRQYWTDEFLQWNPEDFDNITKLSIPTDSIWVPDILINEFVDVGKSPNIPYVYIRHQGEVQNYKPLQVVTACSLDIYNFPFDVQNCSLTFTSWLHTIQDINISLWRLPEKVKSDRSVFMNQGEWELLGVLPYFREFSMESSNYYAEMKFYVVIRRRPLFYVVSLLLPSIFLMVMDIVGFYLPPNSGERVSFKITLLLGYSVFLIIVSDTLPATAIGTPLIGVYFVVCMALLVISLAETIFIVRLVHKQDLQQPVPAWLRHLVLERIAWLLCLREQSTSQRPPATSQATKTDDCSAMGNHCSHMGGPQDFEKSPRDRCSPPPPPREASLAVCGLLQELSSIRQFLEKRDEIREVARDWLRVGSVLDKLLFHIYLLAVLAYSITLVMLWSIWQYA
Procedure, shortened: (§2)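 Ca2+-based fluorescence imaging plate reader screen, run as two assays: α7 nAChR agonism and 5-HT3A receptor antagonism. Number of determinations recorded per value.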

[3] = target: Neuronal acetylcholine receptor subunit alpha-7 (Homo sapiens, UniProt P36544); experiment: Agonist activity at alpha7 nAChR (unknown origin) expressed in HEK293 cells assessed as increase in calcium influx by Fluo-4-AM dye based FLIPR assay; format: cell-based; procedure, shortened: as §2
Chain of Neuronal acetylcholine receptor subunit alpha-7 (Homo sapiens, UniProt P36544) (P36544 whole entry): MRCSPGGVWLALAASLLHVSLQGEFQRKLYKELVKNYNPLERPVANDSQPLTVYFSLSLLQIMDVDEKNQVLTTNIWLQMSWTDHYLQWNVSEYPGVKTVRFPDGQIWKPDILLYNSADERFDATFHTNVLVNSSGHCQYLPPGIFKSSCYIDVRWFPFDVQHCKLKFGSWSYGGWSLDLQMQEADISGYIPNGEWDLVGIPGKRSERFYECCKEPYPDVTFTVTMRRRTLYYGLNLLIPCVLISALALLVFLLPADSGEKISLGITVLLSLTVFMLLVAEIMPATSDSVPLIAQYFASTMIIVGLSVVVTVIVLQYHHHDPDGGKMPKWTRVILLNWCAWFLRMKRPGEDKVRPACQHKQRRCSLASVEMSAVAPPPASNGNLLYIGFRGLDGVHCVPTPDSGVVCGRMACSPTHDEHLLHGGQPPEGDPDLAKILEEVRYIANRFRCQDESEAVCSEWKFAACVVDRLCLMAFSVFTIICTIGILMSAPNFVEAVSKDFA

[4] = target: Neuronal acetylcholine receptor subunit alpha-7 (Rattus norvegicus, UniProt Q05941); experiment: Agonist activity at rat alpha7 nAChR expressed in HEK293 cells co-expressing human RIC-3 assessed as area under current curve at holding potential of -90 mV by whole-cell voltage clamp electrophysiology method; format: cell-based; procedure, shortened: as §1
Chain of Neuronal acetylcholine receptor subunit alpha-7 (Rattus norvegicus, UniProt Q05941) (Q05941 whole entry): as the sequence (Q05941 whole entry) above

[5] = target: Neuronal acetylcholine receptor subunit alpha-7 (Rattus norvegicus) (UniProt Q05941); experiment: Agonist activity at rat alpha7 nAChR expressed in HEK293 cells co-expressing human RIC-3 assessed as area under current curve at 10 uM at holding potential of -90 mV by whole-cell voltage clamp electrophysiology method relative to acetylcholine; format: cell-based; procedure, shortened: as §1
[6] = Plasma concentration in Wistar rat at 0.3 mg/kg, sc after 2 hrs; format: ADME, organism-based
Rattus norvegicus [7] = experiment: In vivo agonist activity at alpha7 nAChR in Wistar rat assessed as induction of c-fos gene expression in medial prefrontal cortex at 10 mg/kg, sc after 2 hrs by qPCR method relative to control; format: functional
Procedure, shortened: (§3)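 Rats dosed sc at 0.3–10 mg/kg, or with vehicle at 2 mL/kg sc. Medial prefrontal cortex was assayed for c-fos and Arc expression, normalized to vehicle, with β2-microglobulin as the endogenous control. Data are mean ± SEM, N = 8. Dunnett's multiple comparison test against vehicle gave adjusted p values.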

[8] = Ratio of drug uptake in Wistar rat brain to plasma at 3 mg/kg, sc after 2 hrs; format: ADME, organism-based; conditions: read-out: BPR
Procedure, shortened: (§4)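 Plasma concentration and brain/plasma ratio measured at 3 and 10 mg/kg sc, in the same rats used for the prefrontal c-fos/Arc expression study.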

[9] = Plasma concentration in Wistar rat at 1 mg/kg, sc after 2 hrs; format: ADME, organism-based
Rattus norvegicus [10] = experiment: In vivo agonist activity at alpha7 nAChR in Wistar rat assessed as induction of Arc gene expression in medial prefrontal cortex at 0.3 mg/kg, sc after 2 hrs by qPCR method relative to control; format: functional
Procedure, shortened: (§5)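 Rats dosed sc (0.3–10 mg/kg; vehicle 2 mL/kg sc) and c-fos and Arc expression measured in medial prefrontal cortex. Values are normalized to vehicle, mean ± SEM, N = 8. Comparison with vehicle by Dunnett's multiple comparison test (adjusted p). β2-microglobulin served as endogenous control. Plasma and brain/plasma levels were sampled at 3 and 10 mg/kg.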

[11] = Drug uptake in Wistar rat brain at 0.3 mg/kg, sc after 2 hrs; format: ADME, organism-based; conditions: read-out: Drug uptake
Rattus norvegicus [12] = experiment: In vivo agonist activity at alpha7 nAChR in Wistar rat assessed as induction of Arc gene expression in medial prefrontal cortex at 1 mg/kg, sc after 2 hrs by qPCR method relative to control; format: functional; procedure, shortened: as §5
[13] = Plasma concentration in Wistar rat at 3 mg/kg, sc after 2 hrs; format: ADME, organism-based; procedure, shortened: as §4
[14] = Drug uptake in Wistar rat brain at 3 mg/kg, sc after 2 hrs; format: ADME, organism-based; conditions: read-out: Drug uptake
Rattus norvegicus [15] = experiment: In vivo agonist activity at alpha7 nAChR in Wistar rat assessed as induction of c-fos gene expression in medial prefrontal cortex at 3 mg/kg, sc after 2 hrs by qPCR method relative to control; format: functional; procedure, shortened: as §5
[16] = Ratio of drug uptake in Wistar rat brain to plasma at 0.3 mg/kg, sc after 2 hrs; format: ADME, organism-based; conditions: read-out: BPR
[17] = Ratio of drug uptake in Wistar rat brain to plasma at 10 mg/kg, sc after 2 hrs; format: ADME, organism-based; conditions: read-out: BPR; procedure, shortened: as §4
Rattus norvegicus [18] = experiment: In vivo agonist activity at alpha7 nAChR in Wistar rat assessed as induction of Arc gene expression in medial prefrontal cortex at 3 mg/kg, sc after 2 hrs by qPCR method relative to control; format: functional; procedure, shortened: as §5
[19] = target: Neuronal acetylcholine receptor subunit alpha-7 (Rattus norvegicus) (UniProt Q05941); experiment: Displacement of [125I]Tyr54-alpha-Bungarotoxin from rat alpha7 nAChR expressed in HEK293 cell membranes co-expressing human RIC-3 after 2 hrs by gamma counting method
Rattus norvegicus [20] = experiment: In vivo agonist activity at alpha7 nAChR in Wistar rat assessed as induction of c-fos gene expression in medial prefrontal cortex at 0.3 mg/kg, sc after 2 hrs by qPCR method relative to control; format: functional; procedure, shortened: as §5
Rattus norvegicus [21] = experiment: In vivo agonist activity at alpha7 nAChR in Wistar rat assessed as induction of Arc gene expression in medial prefrontal cortex at 10 mg/kg, sc after 2 hrs by qPCR method relative to control; format: functional; procedure, shortened: as §3
[22] = Drug uptake in Wistar rat brain at 1 mg/kg, sc after 2 hrs; format: ADME, organism-based; conditions: read-out: Drug uptake
[23] = Drug uptake in Wistar rat brain at 10 mg/kg, sc after 2 hrs; format: ADME, organism-based; conditions: read-out: Drug uptake
[24] = Plasma concentration in Wistar rat at 10 mg/kg, sc after 2 hrs; format: ADME, organism-based; procedure, shortened: as §4
[25] = Ratio of drug uptake in Wistar rat brain to plasma at 1 mg/kg, sc after 2 hrs; format: ADME, organism-based; conditions: read-out: BPR
Rattus norvegicus [26] = experiment: In vivo agonist activity at alpha7 nAChR in Wistar rat assessed as induction of c-fos gene expression in medial prefrontal cortex at 1 mg/kg, sc after 2 hrs by qPCR method relative to control; format: functional; procedure, shortened: as §5
Rattus norvegicus [27] = experiment: Effect on beta2-microglobulin gene expression in Wistar rat medial prefrontal cortex at 0.3 to 10 mg/kg, sc after 2 hrs by qPCR method; format: ADME, organism-based; conditions: in vivo; procedure, shortened: as §3

Compound `CN1C(Nc2nc3ccccc3s2)=NCC12CN1CCC2CC1` (stereo unspecified) has a Ratio IC50/EC50 (Homo sapiens) of 0.25, an Emax [1] of 25% and an IC50 [2] of 43 nM. The EC50 [3] was 170 nM, the EC50 [4] was 1200 nM and the Emax [5] was 67%.
`Clc1ccc2c(NC3=NCC4(CN5CCC4CC5)N3)ncnn12` (stereo unspecified) showed a Ratio IC50/EC50 (Homo sapiens) of 610, an IC50 [2] of 38000 nM and an EC50 [3] of 62 nM.
In the case of `c1ccc2sc(NC3=NCC4(CN5CCC4CC5)N3)nc2c1` (stereo unspecified), the concentration at 2 h [6] is reported as 12 nM, the “fold change (FC)” value (Rattus norvegicus [7]) is reported as 1.9 and the Kp at 2 h [8] is reported as 4. For the same compound, the concentration at 2 h [9] was 43 nM, the Ratio IC50/EC50 (Homo sapiens) was 1 and the “fold change (FC)” value (Rattus norvegicus [10]) was 1.2. The Emax [1] was 29%, the concentration at 2 h [11] was 58 nM and the “fold change (FC)” value (Rattus norvegicus [12]) was 1. The concentration at 2 h [13] was 130 to 131 nM, the concentration at 2 h [14] was 524 nM and the “fold change (FC)” value (Rattus norvegicus [15]) was 1.7. It also gave an IC50 [2] of 26 nM, an EC50 [3] of 26 nM and an EC50 [4] of 200 nM. For the same compound, the Kp at 2 h [16] was 4.8, the Kp at 2 h [17] was 4.1 and the “fold change (FC)” value (Rattus norvegicus [18]) was 1.5. For the same compound, the Emax [5] was 78%, the INH [19] was 240 nM and the “fold change (FC)” value (Rattus norvegicus [20]) was 1.5. For the same compound, the “fold change (FC)” value (Rattus norvegicus [21]) was 2.7, the concentration at 2 h [22] was 184 nM and the concentration at 2 h [23] was 1920 nM. For the same compound, the concentration at 2 h [24] was 460 to 463 nM, the Kp at 2 h [25] was 4.3 and the “fold change (FC)” value (Rattus norvegicus [26]) was 1.1. The Activity (Rattus norvegicus [27]) was “Non-Toxic”.
`Clc1cccc2sc(NC3=NCC4(CN5CCC4CC5)N3)nc12` (racemic) gave a Ratio IC50/EC50 (Homo sapiens) of 0.32, an IC50 [2] of 38 nM and an EC50 [3] of 120 nM.
With `COc1cc(NC2=NCC3(CN4CCC3CC4)N2)ncn1` (racemic) the Ratio IC50/EC50 (Homo sapiens) was greater than 77, the IC50 [2] was greater than 100000 nM and the EC50 [3] was 1300 nM.
`Clc1ccc2nc(NC3=NCC4(CN5CCC4CC5)N3)sc2n1` (racemic) showed a Ratio IC50/EC50 (Homo sapiens) of 570, an IC50 [2] of 32000 nM and an EC50 [3] of 56 nM.
`CCN1C(Nc2nc3ccc(OC)cc3s2)=NCC12CN1CCC2CC1` (racemic) showed a Ratio IC50/EC50 (Homo sapiens) greater than 1, an IC50 [2] greater than 12000 nM and an EC50 [3] greater than 10000 nM.
With `c1ccc2nc(NC3=NCC4(CN5CCC4CC5)N3)cnc2c1` (racemic) the Ratio IC50/EC50 (Homo sapiens) was 2.9, the IC50 [2] was 1400 nM and the EC50 [3] was 490 nM.
`c1cn(-c2cc(NC3=NCC4(CN5CCC4CC5)N3)ncn2)cn1` (racemic) gave a Ratio IC50/EC50 (Homo sapiens) of 460, an IC50 [2] of 6400 nM and an EC50 [3] of 140 nM.
`Clc1cnc(NC2=NCC3(CN4CCC3CC4)N2)nc1` (racemic) gave a Ratio IC50/EC50 (Homo sapiens) of 2.1, an Emax [1] of 11% and an IC50 [2] of 620 nM. For the same compound, the EC50 [3] was 290 nM, the EC50 [4] was 1100 nM and the Emax [5] was 44%.

— ChEMBL document CHEMBL4041530, “Development of spiroguanidine-derived α7 neuronal nicotinic receptor partial agonists” (Bioorg Med Chem Lett, 2017)
